Experimental data from ChEMBL document CHEMBL2069295, “Discovery of 6-substituted 4-anilinoquinazolines with dioxygenated rings as novel EGFR tyrosine kinase inhibitors” (Bioorg Med Chem Lett, 2012).
≈ marks a conversion by molar mass, not a printed value. Calls of active or inactive are those of the source. The calls are words filed in the database; no cut-off is given here.

Tests used:
A-431 = experiment: Antiproliferative activity against human A431 cells after 24 to 48 hrs by WST1 assay; assay type: functional, cell-based
A549 [1] = experiment: Antiproliferative activity against human A549 cells after 24 to 48 hrs by WST1 assay; assay type: functional, cell-based
B16-F10 [2] = experiment: Growth inhibition of mouse B16F10 cells at 10 ug/mL after 24 to 48 hrs by WST1 assay; assay type: functional; conditions: read-out: GI
How it was run: (§1)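 Single-concentration growth inhibition at 10 µg/mL, the top concentration used because higher levels precipitated in culture medium. Three separate experiments, each in triplicate.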

[3] = molecular target: T1, Epidermal growth factor receptor (Homo sapiens, UniProt P00533); experiment: Inhibition of EGFR in human A431 cell lysate using tyrosine/glutamic acid polymer as substrate by ELISA; set-up: species or system A-431
T1 sequence (P00533 whole entry): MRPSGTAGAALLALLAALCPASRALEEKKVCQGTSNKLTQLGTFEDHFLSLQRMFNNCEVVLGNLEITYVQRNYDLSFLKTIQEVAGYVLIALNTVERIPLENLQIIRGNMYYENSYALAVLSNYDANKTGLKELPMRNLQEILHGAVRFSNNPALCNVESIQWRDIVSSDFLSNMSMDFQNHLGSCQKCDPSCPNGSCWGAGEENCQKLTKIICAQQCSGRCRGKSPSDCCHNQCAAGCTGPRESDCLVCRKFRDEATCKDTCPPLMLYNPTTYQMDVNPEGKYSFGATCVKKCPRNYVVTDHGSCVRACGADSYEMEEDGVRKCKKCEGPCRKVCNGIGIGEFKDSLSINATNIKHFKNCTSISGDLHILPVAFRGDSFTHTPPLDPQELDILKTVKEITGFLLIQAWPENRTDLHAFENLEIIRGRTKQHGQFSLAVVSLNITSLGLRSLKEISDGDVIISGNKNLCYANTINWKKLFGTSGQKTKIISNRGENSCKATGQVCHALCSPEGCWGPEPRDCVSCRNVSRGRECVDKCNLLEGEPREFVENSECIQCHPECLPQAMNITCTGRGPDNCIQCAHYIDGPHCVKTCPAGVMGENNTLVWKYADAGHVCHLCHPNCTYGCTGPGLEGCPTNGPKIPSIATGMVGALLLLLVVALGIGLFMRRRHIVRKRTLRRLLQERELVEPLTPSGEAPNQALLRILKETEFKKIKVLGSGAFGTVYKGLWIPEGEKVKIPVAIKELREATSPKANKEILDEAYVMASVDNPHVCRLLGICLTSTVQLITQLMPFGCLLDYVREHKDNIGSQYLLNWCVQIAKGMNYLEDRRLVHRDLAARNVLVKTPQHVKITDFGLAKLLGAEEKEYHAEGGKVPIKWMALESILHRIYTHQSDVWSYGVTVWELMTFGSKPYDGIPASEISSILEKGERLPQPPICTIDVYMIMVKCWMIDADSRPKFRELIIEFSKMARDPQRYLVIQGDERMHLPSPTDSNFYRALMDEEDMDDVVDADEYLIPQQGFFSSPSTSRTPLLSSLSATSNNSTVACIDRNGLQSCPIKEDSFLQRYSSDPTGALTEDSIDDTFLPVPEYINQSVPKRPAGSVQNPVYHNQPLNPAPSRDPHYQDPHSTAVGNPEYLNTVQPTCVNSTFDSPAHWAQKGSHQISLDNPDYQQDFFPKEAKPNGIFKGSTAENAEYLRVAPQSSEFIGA

MCF7 [4] = experiment: cells; conditions: Homo sapiens
B16-F10 [5] = experiment: cells; conditions: Mus musculus
[6] = molecular target: Receptor tyrosine-protein kinase erbB-2 (Homo sapiens, UniProt P04626); experiment: Inhibition of recombinant HER2 expressed in baculovirus infected Sf9 cells using [32P]ATP incubated for 30 mins prior to ATP addition measured after 20 mins by liquid scintillation counting
Chain of Receptor tyrosine-protein kinase erbB-2 (P04626 whole entry): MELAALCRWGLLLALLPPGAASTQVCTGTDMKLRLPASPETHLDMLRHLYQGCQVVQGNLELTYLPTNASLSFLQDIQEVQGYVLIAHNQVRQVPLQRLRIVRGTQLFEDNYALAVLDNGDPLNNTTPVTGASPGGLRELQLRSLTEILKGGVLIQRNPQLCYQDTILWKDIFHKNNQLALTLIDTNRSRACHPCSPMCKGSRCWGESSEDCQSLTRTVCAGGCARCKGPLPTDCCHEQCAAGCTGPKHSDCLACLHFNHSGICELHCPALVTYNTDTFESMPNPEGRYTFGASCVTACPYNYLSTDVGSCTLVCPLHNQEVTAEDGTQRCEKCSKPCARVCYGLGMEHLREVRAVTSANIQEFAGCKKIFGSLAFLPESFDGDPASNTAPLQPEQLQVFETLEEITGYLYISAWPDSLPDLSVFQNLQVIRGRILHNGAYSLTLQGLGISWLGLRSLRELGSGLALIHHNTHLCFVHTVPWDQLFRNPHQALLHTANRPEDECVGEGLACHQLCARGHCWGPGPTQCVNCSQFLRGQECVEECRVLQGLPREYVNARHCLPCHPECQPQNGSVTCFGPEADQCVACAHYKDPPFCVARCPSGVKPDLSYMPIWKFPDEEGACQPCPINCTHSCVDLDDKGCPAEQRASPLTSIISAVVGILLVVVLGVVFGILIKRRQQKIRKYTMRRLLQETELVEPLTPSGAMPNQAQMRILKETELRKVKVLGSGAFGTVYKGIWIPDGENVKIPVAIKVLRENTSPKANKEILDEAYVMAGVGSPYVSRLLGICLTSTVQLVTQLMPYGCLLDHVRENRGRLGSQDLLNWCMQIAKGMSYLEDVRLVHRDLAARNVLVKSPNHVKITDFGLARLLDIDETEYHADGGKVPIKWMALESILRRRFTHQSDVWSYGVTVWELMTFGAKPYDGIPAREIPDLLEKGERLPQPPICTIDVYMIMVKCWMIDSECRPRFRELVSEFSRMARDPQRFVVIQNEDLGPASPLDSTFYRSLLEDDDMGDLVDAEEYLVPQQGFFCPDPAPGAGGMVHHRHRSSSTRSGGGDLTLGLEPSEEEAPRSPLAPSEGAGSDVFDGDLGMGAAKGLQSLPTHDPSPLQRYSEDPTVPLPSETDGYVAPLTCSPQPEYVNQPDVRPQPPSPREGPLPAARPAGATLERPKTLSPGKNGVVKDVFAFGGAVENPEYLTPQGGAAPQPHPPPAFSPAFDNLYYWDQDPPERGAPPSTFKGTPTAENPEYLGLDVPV

[7] = molecular target: Vascular endothelial growth factor receptor 2 (Homo sapiens, UniProt P35968); experiment: Inhibition of VEGFR2 using ATP incubated for 30 mins prior to ATP addition measured after 60 mins by fluorimetry
Chain of Vascular endothelial growth factor receptor 2 (P35968 whole entry): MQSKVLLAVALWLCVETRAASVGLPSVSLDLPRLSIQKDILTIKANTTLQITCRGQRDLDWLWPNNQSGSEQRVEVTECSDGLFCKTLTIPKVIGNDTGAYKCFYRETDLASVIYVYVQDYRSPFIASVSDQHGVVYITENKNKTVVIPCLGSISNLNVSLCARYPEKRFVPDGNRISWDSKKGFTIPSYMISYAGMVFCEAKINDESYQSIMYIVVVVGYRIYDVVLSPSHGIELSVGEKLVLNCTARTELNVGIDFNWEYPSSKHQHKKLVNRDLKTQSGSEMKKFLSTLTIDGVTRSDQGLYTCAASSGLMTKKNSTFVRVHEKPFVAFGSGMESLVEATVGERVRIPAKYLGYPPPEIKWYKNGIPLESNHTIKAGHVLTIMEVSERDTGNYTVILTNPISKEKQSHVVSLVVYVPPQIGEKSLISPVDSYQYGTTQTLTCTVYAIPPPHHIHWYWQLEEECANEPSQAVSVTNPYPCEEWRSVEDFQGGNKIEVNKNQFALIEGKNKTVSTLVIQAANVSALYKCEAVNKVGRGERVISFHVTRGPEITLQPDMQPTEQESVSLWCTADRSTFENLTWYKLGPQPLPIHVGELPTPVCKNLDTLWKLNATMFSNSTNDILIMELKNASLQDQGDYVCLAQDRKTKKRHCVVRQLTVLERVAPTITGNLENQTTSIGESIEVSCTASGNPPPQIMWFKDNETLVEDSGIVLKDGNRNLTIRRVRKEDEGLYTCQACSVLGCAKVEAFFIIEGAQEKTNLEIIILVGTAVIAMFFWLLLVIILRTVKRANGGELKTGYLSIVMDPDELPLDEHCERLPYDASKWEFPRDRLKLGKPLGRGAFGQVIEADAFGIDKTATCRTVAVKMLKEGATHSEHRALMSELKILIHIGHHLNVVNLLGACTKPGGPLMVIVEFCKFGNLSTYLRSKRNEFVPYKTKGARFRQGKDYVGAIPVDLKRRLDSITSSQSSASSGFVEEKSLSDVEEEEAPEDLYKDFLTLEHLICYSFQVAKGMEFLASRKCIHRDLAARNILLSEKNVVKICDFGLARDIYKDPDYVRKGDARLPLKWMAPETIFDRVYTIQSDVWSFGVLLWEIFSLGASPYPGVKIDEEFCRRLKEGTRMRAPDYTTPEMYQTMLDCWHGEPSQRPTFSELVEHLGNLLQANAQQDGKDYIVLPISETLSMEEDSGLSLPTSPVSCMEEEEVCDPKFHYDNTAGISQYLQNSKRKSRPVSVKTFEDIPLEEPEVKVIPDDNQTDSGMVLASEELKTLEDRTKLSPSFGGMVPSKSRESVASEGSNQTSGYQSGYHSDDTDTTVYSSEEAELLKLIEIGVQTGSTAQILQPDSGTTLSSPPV

[8] = molecular target: T1, Epidermal growth factor receptor; experiment: Inhibition of EGFR in human A431 cells assessed as inhibition of EGF-stimulated autophosphorylation at 100 nM incubated for 1 hr prior to EGF-induction measured after 15 mins by Western blot analysis; assay type: cell-based; conditions: A-431
How it was run: (§2)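 A431 cells were incubated […] with compound at 10 or 100 nM, then stimulated with EGF. Whole-cell lysates were Western blotted with an anti-phosphotyrosine antibody to detect EGFR autophosphorylation.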

MCF7 [9] = experiment: Growth inhibition of human MCF7 cells at 10 ug/mL after 24 to 48 hrs by WST1 assay; assay type: functional; conditions: read-out: GI; how it was run: as §1
A549 [10] = experiment: Growth inhibition of human A549 cells at 10 ug/mL after 24 to 48 hrs by WST1 assay; assay type: functional; conditions: read-out: GI; how it was run: as §1
[11] = molecular target: T1, Epidermal growth factor receptor; experiment: Inhibition of EGFR in human A431 cells assessed as inhibition of EGF-stimulated autophosphorylation at 10 nM incubated for 1 hr prior to EGF-induction measured after 15 mins by Western blot analysis; assay type: cell-based; conditions: A-431; how it was run: as §2

Compound | IC50 (A-431) [µg/mL] | IC50 (A549 [1]) [µg/mL] | inhibition of growth at 10 µg/mL (B16-F10 [2]) [%] | IC50 [3] [µM] | IC50 (MCF7 [4]) [µg/mL] | IC50 (B16-F10 [5]) [µg/mL] | IC50 [6] [µM] | IC50 [7] [µM] | inhibition [8] | inhibition of growth at 10 µg/mL (MCF7 [9]) [%] | inhibition of growth at 10 µg/mL (A549 [10]) [%] | inhibition [11]
O=C(Nc1ccc2ncnc(Nc3cccc(Cl)c3)c2c1)C1COc2ccccc2O1 (stereo unspecified) | 19.9 (≈ 45.9 µM) | 61.2 (≈ 141 µM) | < 50 | 2.75 | 52.2 (≈ 121 µM) | > 100 |  |  |  |  |  | 
Brc1cccc(Nc2ncnc3ccc(NCc4ccc5c(c4)OCO5)cc23)c1 | 6.82 (≈ 15.2 µM) | 68.7 (≈ 153 µM) |  | 0.63 | 14.5 (≈ 32.2 µM) | 3.62 (≈ 8.06 µM) |  |  |  |  |  | 
O=C(Nc1ccc2ncnc(Nc3cccc(Br)c3)c2c1)c1cccc2c1OCCO2 | 20.3 (≈ 42.6 µM) | 84 (≈ 176 µM) | < 50 | 1.63 | 59.5 (≈ 125 µM) | > 100 |  |  |  |  |  | 
Brc1cccc(Nc2ncnc3ccc(NCc4ccc5c(c4)OCCCCO5)cc23)c1 | 15 (≈ 30.6 µM) | > 100 |  | 1.14 | 32.1 (≈ 65.2 µM) | 20.6 (≈ 42 µM) |  |  |  |  |  | 
Brc1cccc(Nc2ncnc3ccc(NCc4ccc5c(c4)OCCO5)cc23)c1 | 12.5 (≈ 27.1 µM) | 58.3 (≈ 126 µM) |  | 1.02 | 10.7 (≈ 23.1 µM) | 12 (≈ 25.9 µM) |  |  |  |  |  | 
COc1cc2ncnc(Nc3cccc(Br)c3)c2cc1OC | 2.26 (≈ 6.27 µM) | 8.13 (≈ 22.6 µM) |  |  | 3.21 (≈ 8.91 µM) |  |  |  |  |  |  | 
Clc1cccc(Nc2ncnc3ccc(NCc4ccc5c(c4)OCCCCO5)cc23)c1 | 13.3 (≈ 29.8 µM) | 44.8 (≈ 100 µM) |  | 0.92 | 21.3 (≈ 47.7 µM) | 17.5 (≈ 39.1 µM) | > 10 | > 10 |  |  |  | 
Clc1cccc(Nc2ncnc3ccc(NCc4ccc5c(c4)OCCCO5)cc23)c1 | 2.59 (≈ 5.98 µM) | 31 (≈ 71.7 µM) |  | 0.216 | 4.28 (≈ 9.89 µM) | 2.14 (≈ 4.94 µM) |  |  | Active |  |  | 
O=C(Nc1ccc2ncnc(Nc3cccc(Br)c3)c2c1)C1COc2ccccc2O1 (stereo unspecified) | 42.9 (≈ 89.9 µM) | 73.8 (≈ 155 µM) |  | 3.68 | > 100 | 50.1 (≈ 105 µM) |  |  | Active | < 50 |  | 
O=C(Nc1ccc2ncnc(Nc3cccc(Cl)c3)c2c1)c1cccc2c1OCCO2 | 46.6 (≈ 108 µM) | > 100 |  | 1.29 | > 100 | 9.86 (≈ 22.8 µM) |  |  |  | < 50 | < 50 | 
Clc1cccc(Nc2ncnc3ccc(NCc4ccc5c(c4)OCCO5)cc23)c1 |  |  |  |  | 23.1 (≈ 55.3 µM) | 16.3 (≈ 39 µM) |  |  |  |  |  | 
Clc1cccc(Nc2ncnc3ccc(NCc4ccc5c(c4)OCO5)cc23)c1 |  |  |  |  | 7.36 (≈ 18.2 µM) |  | 6.5 | > 10 |  |  |  | 
Brc1cccc(Nc2ncnc3ccc(NCc4ccc5c(c4)OCCCO5)cc23)c1 | 2.77 (≈ 5.8 µM) | 15.5 (≈ 32.5 µM) |  | 0.098 | 5.02 (≈ 10.5 µM) | 1.99 (≈ 4.17 µM) | 4.8 | > 10 | Active |  |  | Active
